Results published in PMC4277744 (European journal of medicinal chemistry, 2014).
Read-outs that look alike come from different tables or passages of the source. One block for each compound: values may come before it.

Legend:
[1] = Stability of ninhydrin adduct in aqueous buffer monitored by 1H NMR; type: physicochemical; conditions: after one hour, pH 8, D2O, 10 mM phosphate buffer
[2] = cited from earlier work
[3] = biological target: T1, catalytic domain of KDM4A (Homo sapiens, UniProt O75164); assay: Fluorescence-based; type: biochemical; conditions: FluoZin-3 dye measures unbound zinc; ebselen positive control
T1 sequence (O75164 142-308 limits assumed): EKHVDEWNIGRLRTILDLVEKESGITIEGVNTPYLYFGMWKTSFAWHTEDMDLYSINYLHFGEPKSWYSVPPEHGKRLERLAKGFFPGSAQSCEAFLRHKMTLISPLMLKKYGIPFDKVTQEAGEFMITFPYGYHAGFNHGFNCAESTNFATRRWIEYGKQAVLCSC

HeLa cell [4] = assay: HeLa cell viability assay; conditions: after 48 h
CH1 domain of p300 = CH1 domain of p300 (Homo sapiens, UniProt Q09472); assay: Fluorescence-based assay for release of Zn; type: biochemical; conditions: high basal levels of Zn(II), poorer resolution
CH1 domain of p300, sequence (Q09472 331-417 limits assumed): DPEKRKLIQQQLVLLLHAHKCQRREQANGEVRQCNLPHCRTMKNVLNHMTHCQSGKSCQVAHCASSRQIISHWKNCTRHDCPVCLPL

[5] = biological target: HIF-1α (785-826)/p300 CH1 domain (323-423) (Homo sapiens, UniProt Q09472); assay: ELISA competition assay for disrupting HIF-1α/p300 binding; conditions: read-out: IC50, HIF-1α/p300 interaction, 1% DMSO
HIF-1α (785-826)/p300 CH1 domain (323-423), sequence (Q09472 323-423): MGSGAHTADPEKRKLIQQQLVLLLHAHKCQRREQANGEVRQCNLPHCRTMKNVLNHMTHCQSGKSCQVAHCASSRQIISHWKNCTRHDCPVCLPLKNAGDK
In short: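 Assay wells held 1% DMSO. Each determination ran in triplicate and is reported with ±SD.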

HeLa cell [6] = system: HeLa cell
p300 CH1 (Homo sapiens) = p300 CH1 (Homo sapiens) (UniProt Q09472); conditions: cited from earlier work
p300 CH1 (Homo sapiens), sequence (Q09472 331-417): as the sequence (Q09472 331-417 limits assumed) above

HIF-1α C-TAD, sequence (Q16665 783-826): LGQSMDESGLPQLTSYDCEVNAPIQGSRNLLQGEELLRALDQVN

hydrolysis to picolinamide and ninhydrin 23 [1]: 80%
Compound: O=C(NC1(O)C(=O)c2ccccc2C1=O)c1ccccn1 [compound 5, N-(2-Hydroxy-1,3-dioxo-2,3-dihydro-1H-inden-2-yl)picolinamide]

IC50 [5]: ~100 µM
Compound: c1ccc(SSc2ccccn2)nc1 [compound 13, Dipyridyldisulfide]

Zn(II) ion ejection from KDM4A [3]: caused Zn(II) ion loss
Compound: O=C(NC1(O)C(=O)c2ccccc2C1=O)c1cccnc1 [compound 16, N-(2-Hydroxy-1,3-dioxo-2,3-dihydro-1H-inden-2-yl)nicotinamide]

Zn(II) ion ejection from KDM4A [3]: caused Zn(II) ion loss
Compound: O=C1c2ccccc2C(=O)C1(O)O [compound 23, ninhydrin]
Zn(II) ion release from CH1 domain of p300 (CH1 domain of p300): dose- and time-dependent increases in fluorescence | cytotoxicity in HeLa cell viability assay (HeLa cell [6]): significant dose-dependent cytotoxicity

The next lines start with the compound.

Compound: O=C1c2ccccc2C(=O)c2ccccc21 [compound 7, anthraquinone]
half wave potential (E1/2) [2]: -1.26 V

Compound: O=C1C=CC(=O)c2ccccc21 [compound 8, naphthoquinone]
Zn(II) ion ejection from KDM4A [3]: caused Zn(II) ion loss | cytotoxicity in HeLa cell viability assay (HeLa cell [4]): significant dose-dependent cytotoxicity | half wave potential (E1/2) [2]: -1.03 V | Zn(II) ion release from CH1 domain of p300 (CH1 domain of p300): dose- and time-dependent increases in fluorescence

Compound: O=C(NN1C(=O)c2ccccc2C1=O)c1ccccc1 [compound 21, N-(1,3-Dioxoisoindolin-2-yl)benzamide]
cytotoxicity in HeLa cell viability assay (HeLa cell [6]): not cytotoxic

Compound: HIF-1α C-TAD (from UniProt Q16665)
Kd (p300 CH1 (Homo sapiens)): 0.007 µM
